# Data published in ChEMBL document CHEMBL3877338, “Antiparasitic Lead Discovery: Toward Optimization of a Chemotype with Activity Against Multiple Protozoan Parasites” (ACS Med Chem Lett, 2017).
# Legend:
# [1] = Cytotoxicity against […] cells assessed as reduction in cell viability after 96 hrs by presto blue assay; type: toxicity; conditions: read-out: TC50
# Summary of the method: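 NIH 3T3 cells in phenol red-free DMEM with 2% FBS, 5×10^4/well, left 2 h to attach, then exposed to compound 96 h at 37 °C, 5% CO2. PrestoBlue added for 4 h, fluorescence read at ex 530/em 590 nm.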
# Trypanosoma cruzi = assay: Antitrypanosomal activity against Trypanosoma cruzi Tulahuen amastigotes infected in […] cells after 96 hrs by chlorophenol red-beta-D-galactopyranoside based assay; conditions: NIH3T3, 96 h
# Leishmania major = assay: Antileishmanial activity against luciferase-expressing Leishmania major amastigotes infected in mouse RAW264.7 cells after 96 hrs by luminescence assay; type: functional, cell-based; conditions: RAW264.7, 96 h
# Summary of the method: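 RAW 264.7 macrophages, 10,000/well, 24 h at 37 °C, then infected overnight with luciferase-expressing L. major promastigotes (100,000/well) and washed three times. Twelve two-fold dilutions in duplicate, final […]–10,000 ng/mL. 96 h at 37 °C, 5% CO2, then luciferin 30 min in the dark and luminescence read. IC50 by sigmoidal variable-slope nonlinear regression.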
# [2] = Cytotoxicity against human HepG2 cells assessed as reduction in cell viability after 48 hrs by MTT assay; type: toxicity, cell-based; conditions: read-out: TC50
# Summary of the method: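 HepG2 cells in supplemented MEM, 9570/well, plated overnight at 37 °C. Twelve 1.6-fold dilutions in duplicate, 57–10,000 ng/mL, for 48 h; mefloquine plate control. MTT added for 1 h at room temperature in the dark, formazan dissolved in acidified isopropanol, absorbance read. IC50 by sigmoidal variable-slope nonlinear regression.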
# [3] = tested on: Trypanosoma brucei brucei; assay: Antitrypanosomal activity against Trypanosoma brucei brucei 427 bloodstream forms after 48 hrs by presto blue dye based fluorescence assay; type: functional; conditions: Trypanosoma brucei, 427, 48 h
# [4] = Protein binding in human plasma; type: ADME, cell-free
# [5] = Lipophilicity, log D of the compound at pH 7.4; type: physicochemical; conditions: buffer
# [6] = Thermodynamic aqueous solubility of the compound; type: physicochemical; conditions: buffer; read-out: Therm_solubility
# [7] = Intrinsic clearance in human liver microsomes; type: ADME
# [8] = Ratio of drug level in BALB/c mouse brain to plasma at 10 mg/kg, ip administered as single dose at 0.25 hrs post dose by LC-MS/MS analysis; type: ADME, organism-based
# Summary of the method: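 Female BALB/c mice, 8–12 weeks, single 10 mg/kg i.p. dose (10 mL/kg) in NMP/solutol HS/saline solution. Three mice per time point. Plasma (K2EDTA) and brain collected; brain washed in PBS and homogenized in PBS pH 7.4 to three times its weight. Protein precipitation with acetonitrile, then LC-MS/MS (LLOQ 1.04 ng/mL plasma, 2.08 ng/mL brain). Non-compartmental analysis.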
# [9] = Intrinsic clearance in rat hepatocytes assessed per million cells; type: ADME, cell-based, Hepatocyte
# [10] = Fraction unbound in human plasma; type: ADME, cell-free
SMILES,EC50 (Trypanosoma cruzi) [µM],EC50 (Leishmania major) [µM],EC50 [3] [µM],PPB [4] [%],logD [5],solubility thermodynamic [6] [µM],CLH [7] [µL/min/mg],BPR [8],CLH [9] [µL/min],Fu [10] [%],CC50 at 96 h [1] [µM],CC50 at 48 h [2] [µM]
O=S(=O)(c1ccc(-c2ccc3nccc(Nc4nnc(C5CC5)s4)c3c2)cc1)N1CCOCC1,> 20,2,4.7,,,,,,,,> 20,> 20
CS(=O)(=O)CCNCc1ccc(-c2ccc3ncnc(Nc4ccc(OCc5cccc(F)c5)c(Cl)c4)c3c2)o1 [LAPATINIB],,,,,,,,,,,,> 20
O=S(=O)(c1ccc(-c2ccc3ncccc3c2)cc1)N1CCOCC1,> 20,> 20,> 20,,,,,,,,> 20,> 20
Cc1cnnc(Nc2ccnc3ccc(-c4ccc(S(=O)(=O)N5CCOCC5)cc4)cc23)c1,> 20,> 20,2,,,,,,,,> 20,> 20
Cc1cc(Nc2ccnc3ccc(-c4ccc(S(=O)(=O)N5CCOCC5)cc4)cc23)sn1,3.9,4.5,0.072,,,,,,,,> 20,> 20
CCc1nnc(Nc2ccnc3ccc(-c4ccc(S(=O)(=O)N5CCOCC5)cc4)cc23)s1,> 20,3.1,4.2,,,,,,,,> 20,> 20
N#Cc1cnc(Nc2ccnc3ccc(-c4ccc(S(=O)(=O)N5CCOCC5)cc4)cc23)cn1,> 20,> 20,7.9,,,,,,,,> 20,> 20
O=S(=O)(c1ccc(-c2ccc3nccc(Nc4cncs4)c3c2)cc1)N1CCOCC1,> 20,5.4,1.2,,,,,,,,> 20,> 20
Cc1cnc(Nc2ccnc3ccc(-c4ccc(S(=O)(=O)N5CCOCC5)cc4)cc23)s1,6.1,1.2,1.6,,,,,,,,> 20,> 20
CCn1nccc1Nc1ccnc2ccc(-c3ccc(S(=O)(=O)N4CCOCC4)cc3)cc12,> 20,> 20,2.5,,,,,,,,> 20,> 20
Cc1nnc(Nc2ccnc3ccc(-c4ccc(S(=O)(=O)N5CCOCC5)cc4)cc23)nc1C,> 20,> 20,3.1,,,,,,,,> 20,> 20
O=S(=O)(c1ccc(-c2ccc3ncnc(Nc4ccc(OCc5cccc(F)c5)cc4)c3c2)cc1)N1CCOCC1,,,,,,,,,,,,> 20
Fc1cccc(COc2ccc(Nc3ncnc4ccc(-c5cccc(N6CCOCC6)c5)cc34)cc2Cl)c1,,,,,,,,,,,,> 20
O=S(=O)(c1ccc(-c2ccc3nccc(Nc4ccc(OCc5cccc(F)c5)cc4)c3c2)cc1)N1CCOCC1,2.8,1.2,0.37,,,2,98,,19,< 0.1,,> 5
Cc1noc(C)c1Nc1ccnc2ccc(-c3ccc(S(=O)(=O)N4CCOCC4)cc3)cc12,> 20,> 20,6.6,,,,,,,,> 20,> 20
Cc1cc(Nc2ccnc3ccc(-c4ccc(S(=O)(=O)N5CCOCC5)cc4)cc23)on1,7.6,> 20,1.1,,,,,,,,> 20,> 20
CCOCCOc1ccnc2ccc(-c3ccc(S(=O)(=O)N4CCOCC4)cc3)cc12,> 20,> 20,0.71,,,,,,,,,> 20
O=S(=O)(c1ccc(-c2ccc3nccc(Nc4ncc(Cl)cn4)c3c2)cc1)N1CCOCC1,> 20,0.37,3.8,99.6,,1,,,,,> 20,> 20

# More lines, main results first:
EC50 (Trypanosoma cruzi) [µM],EC50 (Leishmania major) [µM],EC50 [3] [µM],PPB [4] [%],logD [5],solubility thermodynamic [6] [µM],CLH [7] [µL/min/mg],BPR [8],CLH [9] [µL/min],Fu [10] [%],SMILES,CC50 at 96 h [1] [µM],CC50 at 48 h [2] [µM]
> 20,> 20,3.8,,,,,,,,O=S(=O)(c1ccc(-c2ccc3nccc(Nc4cccnc4)c3c2)cc1)N1CCOCC1,> 20,> 20
6.2,7.1,0.98,,,,,,,,O=S(=O)(c1ccc(-c2ccc3nccc(Nc4ccccc4)c3c2)cc1)N1CCOCC1,> 20,> 20
> 20,> 20,0.024,95.6,3.3,1.4,207.5,0.01,31.5,,O=S(=O)(c1ccc(-c2ccc3nccc(Nc4ccncn4)c3c2)cc1)N1CCOCC1,> 20,> 20
> 20,> 20,> 20,,,,,,,,O=S(=O)(c1ccc(-c2ccc3nccc(Nc4ccnnc4)c3c2)cc1)N1CCOCC1,> 20,> 20
> 20,> 20,0.11,,,,,,,,O=S(=O)(c1ccc(-c2ccc3nccc(Nc4ccncc4)c3c2)cc1)N1CCOCC1,> 20,> 20
3.6,5.7,0.31,,,,,,,,COc1ccc(Nc2ccnc3ccc(-c4ccc(S(=O)(=O)N5CCOCC5)cc4)cc23)cc1C,15,9
> 20,> 20,16,,,,,,,,O=S(=O)(c1ccc(-c2ccc3nccc(Nc4ccc5[nH]nnc5c4)c3c2)cc1)N1CCOCC1,> 20,> 20
16,> 20,4.5,,,,,,,,O=S(=O)(c1ccc(-c2ccc3nccc(Nc4ccccn4)c3c2)cc1)N1CCOCC1,> 20,> 20
> 20,5.8,3.2,,,,,,,,O=[N+]([O-])c1ccc(Nc2ccnc3ccc(-c4ccc(S(=O)(=O)N5CCOCC5)cc4)cc23)cn1,> 20,> 20
> 20,> 20,5.6,,,,,,,,COc1ncc(Nc2ccnc3ccc(-c4ccc(S(=O)(=O)N5CCOCC5)cc4)cc23)cn1,> 20,> 20
7.2,5.3,1.7,,,,,,,,COc1ccc(Nc2ccnc3ccc(-c4ccc(S(=O)(=O)N5CCOCC5)cc4)cc23)cc1Cl,> 20,> 20
> 20,> 20,> 20,,,,,,,,O=S(=O)(c1ccc(-c2ccc3nccc(Nc4cnccn4)c3c2)cc1)N1CCOCC1,> 20,> 20
